# Measured values published in paper PMC11913021 (Journal of Medicinal Chemistry, 2024).
# Like-named read-outs stand apart in the source and are kept apart here.
# Legend:
# Type in all cases: cell-based
# PLD = PLD activity inhibition in A549 cells; settings: read-out: IC50 for PLD inhibition
# A549 cells = test: WST-1 cell viability assay, A549; settings: read-out: IC50 of viability
# Summary of the method: (§1)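 Cells grown in DMEM or RPMI 1640 with 10% FBS and 1% penicillin/streptomycin at 37 °C, 5% CO2. Seeded at 5 × 10^3 cells/well and held 24 h at 37 °C, then exposed to test compound for 48 h. WST-1 absorbance was read at 450 nm, in triplicate. IC50 was taken as the concentration giving 50% growth inhibition versus control.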
# HCT116 cells = test: WST-1 cell viability assay, HCT116; settings: read-out: IC50 of viability; HCT116, WST-1, 48 h
# Summary of the method: as §1
IC50 (PLD) [µM],"IC50 (A549 cells; A549, WST-1, 48 h) [µM]",IC50 (HCT116 cells) [µM],"IC50 (A549 cells; Homo sapiens, A549, 48 h) [µM]",Compound
3.1,50,> 50,,"3,5-Bis(trifluoromethyl)phenyl 5-Fluoro-1H-indole-2-carboxylate [3ac]"
,,,18.5,"C[C@@H](CN1CCC(n2c(=O)[nH]c3cc(Cl)ccc32)CC1)NC(=O)c1ccc2ccccc2c1 [VU0155069, reference compound]"
4.31,> 200,> 50,,"N-(3,4-Dihydroxyphenyl)-5-fluoro-1H-indole-2-carboxamide [4c]"
